Measured values published in paper PMC6702078 (Biochemical pharmacology, 2019).

Columns and labels:
[1] = system: androgen-dependent LNCaP PC cells; assay: Cell viability; format: cell-based, human; conditions: for IC50 / IC70 / IC90 / IC20: Homo sapiens, 96 h; for IC50: read-out: ED50; for IC70: read-out: ED70; for IC90: read-out: ED90; for IC20: read-out: ED20; for effect on viability: escalating concentrations, 96 hours (Fig.5C)
[2] = system: castration-resistant PC-3 PC cells; assay: Cell viability; format: cell-based, human; conditions: for IC20 / IC50 / IC70 / IC90: Homo sapiens, 96 h; for IC20: read-out: ED20; for IC50: read-out: ED50; for IC70: read-out: ED70; for IC90: read-out: ED90; for effect on viability: PC-3, escalating concentrations, 96 hours (Fig.5D)
[3] = system: castration-resistant DU-145 PC cells; assay: Cell viability; format: cell-based, human; conditions: for ED20 / ED50 / ED70 / ED90: DU-145, 96 hours, CellTiter Blue; for effect on viability: DU-145, escalating concentrations, 96 hours (Fig.5E)
[4] = system: AR transcriptional activity; assay: AR luciferase reporter assay in LNCaP with R1881; format: cell-based, human; conditions: R1881 2.5nM, 8 hrs
[5] = Kinetic aqueous solubility in PBS; format: physicochemical; conditions: phosphate buffered saline, pH 7.4, aqueous buffer, kinetic from dmso stock
[6] = Mouse liver microsome stability; format: in vitro ADME; conditions: male, CD-1, mouse, liver microsomes, pH 7.4
[7] = Human liver microsome stability; format: in vitro ADME; conditions: both, liver microsomes, pH 7.4
Mouse plasma stability = format: in vitro ADME; conditions: for half-life at 1 μM: male, C57BL/6, mouse, pH 7.4
hCYP3A4 = hCYP3A4 (Homo sapiens, UniProt P08684); assay: Cytochrome P450 inhibition CYP3A4; format: in vitro ADME
hCYP2D6 = hCYP2D6 (Homo sapiens, UniProt P10635); assay: Cytochrome P450 inhibition CYP2D6; format: in vitro ADME
hCYP2C9 = hCYP2C9 (Homo sapiens, UniProt P11712); assay: Cytochrome P450 inhibition CYP2C9; format: in vitro ADME
PSA expression = PSA expression by Western blot in LNCaP expressing AR-V7; format: cell-based, human; conditions: LNCaP stably expressing AR-V7, 10μM, 24 hrs
Outline: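 Cells were lysed in 1x SDS sample buffer (1 × 10^7 cells/ml) and boiled 5 min. PSA and AR levels were assessed by SDS-PAGE and Western blot.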

PARP-1 = PARP-1 (Homo sapiens, UniProt P09874); assay: PARP-1 activity assay in cell free system; format: biochemical; conditions: inhibitors at 10μM; pADPr Western blot and colorimetric assay (Fig.4C-D)
Outline: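 Commercial PARP-1 enzyme was activated by either H4 histone or endonuclease-digested plasmid DNA, with NAD and inhibitor or water, in PARP-1 reaction buffer (Tris pH 8.0, MgCl2, Triton X-100). Reactions ran 30 min at room temperature. pADPr was detected by SDS-PAGE and anti-pADPr Western blot, relative to DMSO-treated mixtures. Inhibitors were tested at 10 μM.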

[8] = system: LNCaP expressing both wild-type and constitutively active AR splice variant AR-V7; assay: Cell viability; format: cell-based, human; conditions: LNCaP AR-V7, 96 hours, CellTiter Blue, XLfit
[9] = system: AR transcriptional activity; assay: AR luciferase reporter assay in LNCaP expressing AR-V7; format: cell-based, human; conditions: LNCaP stably expressing AR-V7, luciferase, 8 hrs
[10] = system: PARP1 enzymatic activity in PC cells; assay: PARP-1 inhibitory assay in human cell culture; format: cell-based
Outline: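 Graded doses of test compound were added in complete medium for 24 or 48 h. Cells were lysed in SDS sample buffer at 1 × 10^7 cells/ml and boiled 5 min. Poly(ADP-ribose) was assessed by SDS-PAGE and Western blot with mouse anti-pADPr (1:500).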

hCYP2D6, sequence (P10635 whole entry): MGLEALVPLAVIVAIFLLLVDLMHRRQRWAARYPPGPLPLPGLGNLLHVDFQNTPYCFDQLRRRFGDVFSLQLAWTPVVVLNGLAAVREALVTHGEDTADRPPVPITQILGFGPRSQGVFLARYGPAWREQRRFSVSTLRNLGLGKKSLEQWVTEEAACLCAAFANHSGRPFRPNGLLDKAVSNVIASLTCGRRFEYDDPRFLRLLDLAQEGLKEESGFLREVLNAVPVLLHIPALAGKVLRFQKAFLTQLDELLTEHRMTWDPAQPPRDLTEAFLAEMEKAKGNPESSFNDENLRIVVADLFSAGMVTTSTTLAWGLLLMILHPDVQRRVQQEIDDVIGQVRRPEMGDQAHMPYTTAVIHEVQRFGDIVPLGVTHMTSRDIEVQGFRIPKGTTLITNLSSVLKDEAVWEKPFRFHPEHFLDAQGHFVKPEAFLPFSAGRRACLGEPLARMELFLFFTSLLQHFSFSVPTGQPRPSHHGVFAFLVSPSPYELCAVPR
hCYP2C9, sequence (P11712 whole entry): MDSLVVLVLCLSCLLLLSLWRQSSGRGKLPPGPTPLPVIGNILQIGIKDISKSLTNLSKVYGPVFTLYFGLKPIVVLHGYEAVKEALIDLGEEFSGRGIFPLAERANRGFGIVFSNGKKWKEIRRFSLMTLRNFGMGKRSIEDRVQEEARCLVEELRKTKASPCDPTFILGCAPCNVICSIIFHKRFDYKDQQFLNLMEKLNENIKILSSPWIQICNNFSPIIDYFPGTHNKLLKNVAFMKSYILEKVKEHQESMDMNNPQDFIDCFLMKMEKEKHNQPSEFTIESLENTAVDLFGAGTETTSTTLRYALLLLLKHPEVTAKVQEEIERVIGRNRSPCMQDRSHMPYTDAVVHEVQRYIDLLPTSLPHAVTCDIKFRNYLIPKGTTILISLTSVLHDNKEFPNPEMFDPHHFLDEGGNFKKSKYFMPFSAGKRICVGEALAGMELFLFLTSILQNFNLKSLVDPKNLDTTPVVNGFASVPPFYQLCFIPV
hCYP3A4, sequence (P08684 whole entry): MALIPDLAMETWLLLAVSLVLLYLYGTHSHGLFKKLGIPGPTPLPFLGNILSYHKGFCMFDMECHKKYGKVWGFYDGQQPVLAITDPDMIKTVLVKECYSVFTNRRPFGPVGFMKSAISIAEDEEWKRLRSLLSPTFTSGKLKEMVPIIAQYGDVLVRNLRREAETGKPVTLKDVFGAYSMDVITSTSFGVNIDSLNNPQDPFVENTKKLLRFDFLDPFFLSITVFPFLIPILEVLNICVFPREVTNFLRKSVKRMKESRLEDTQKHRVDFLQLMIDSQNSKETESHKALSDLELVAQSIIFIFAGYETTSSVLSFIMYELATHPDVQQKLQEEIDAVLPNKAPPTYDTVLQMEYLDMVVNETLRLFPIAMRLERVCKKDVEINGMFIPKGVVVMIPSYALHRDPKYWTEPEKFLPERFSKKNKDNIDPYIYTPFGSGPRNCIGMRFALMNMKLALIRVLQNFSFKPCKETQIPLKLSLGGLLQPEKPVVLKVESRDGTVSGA
PARP-1, sequence (P09874 whole entry): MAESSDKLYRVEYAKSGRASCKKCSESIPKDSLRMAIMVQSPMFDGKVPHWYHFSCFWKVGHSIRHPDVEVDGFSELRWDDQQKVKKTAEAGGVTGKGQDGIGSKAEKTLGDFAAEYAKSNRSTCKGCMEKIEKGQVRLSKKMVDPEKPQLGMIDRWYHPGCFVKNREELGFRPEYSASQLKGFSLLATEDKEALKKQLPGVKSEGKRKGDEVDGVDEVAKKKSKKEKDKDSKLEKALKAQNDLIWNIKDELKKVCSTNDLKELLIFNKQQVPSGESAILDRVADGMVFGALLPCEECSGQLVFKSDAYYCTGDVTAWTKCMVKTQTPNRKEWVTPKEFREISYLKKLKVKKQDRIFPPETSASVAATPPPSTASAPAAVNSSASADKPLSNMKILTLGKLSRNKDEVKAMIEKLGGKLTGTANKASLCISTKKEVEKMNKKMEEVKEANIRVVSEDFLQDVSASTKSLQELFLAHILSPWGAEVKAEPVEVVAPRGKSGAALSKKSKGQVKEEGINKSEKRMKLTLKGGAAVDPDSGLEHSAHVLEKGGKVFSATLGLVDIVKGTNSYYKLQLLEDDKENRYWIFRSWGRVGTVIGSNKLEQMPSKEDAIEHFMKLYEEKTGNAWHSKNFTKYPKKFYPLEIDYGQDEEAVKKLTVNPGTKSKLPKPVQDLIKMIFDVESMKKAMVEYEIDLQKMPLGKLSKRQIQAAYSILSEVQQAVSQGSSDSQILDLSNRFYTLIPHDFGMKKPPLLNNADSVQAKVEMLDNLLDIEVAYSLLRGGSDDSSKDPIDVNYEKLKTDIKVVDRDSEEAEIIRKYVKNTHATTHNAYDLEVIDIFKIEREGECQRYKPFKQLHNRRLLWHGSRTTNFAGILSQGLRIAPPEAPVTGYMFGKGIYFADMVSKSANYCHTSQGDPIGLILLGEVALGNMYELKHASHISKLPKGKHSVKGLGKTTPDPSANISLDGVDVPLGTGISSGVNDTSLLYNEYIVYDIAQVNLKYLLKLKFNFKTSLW

Row | IC50 [1] | IC90 [1] | IC50 [2] | IC90 [2] | effect on R1881-mediated AR transcriptional activity [4] | solubility at 90 min [5] | remaining at 1 h, 1 μM [6] | half-life at 1 μM [7] | microsomal CLint at 1 μM [7] | remaining at 1 h, 1 μM [7] | half-life at 1 μM (Mouse plasma stability; mouse plasma) | IC50 (hCYP3A4) | SMILES | IC70 [1] | IC20 [2] | IC70 [2] | ED20 [3] | ED50 [3] | ED70 [3] | ED90 [3] | IC20 [1] | further results
1 | 26.7 µM | 155 µM | 7 µM | 157 µM | only weak inhibitory effects | – | – | – | – | – | – | – | CNCc1ccc(-c2[nH]c3cc(F)cc4c3c2CCNC4=O)cc1 [Rucaparib, reference compound] | 52.6 µM | 1 µM | 23.2 µM | 0.9 µM | 5.0 µM | 14.8 µM | 82.7 µM | – | –
2 | 2.3 µM | 10.1 µM | 17.5 µM | 40.8 µM | – | 140 µM | 87% | 1.2 min | 1200 µL/min/mg | 95% | 35.9 min | 1.7 µM | C[N+]1(CC(=O)OC2CCCCCCCCCCC2)CCCCCC1.[I-] [MC-270017, 1-(2-(Cyclododecyloxy)-2-oxoethyl)-1-methylazepan-1 ium iodide] | 4.1 µM | 10.2 µM | 24.2 µM | 10.6 µM | 20.9 µM | 31.6 µM | 61.1 µM | 0.9 µM | IC50 (hCYP2D6): 4.4 µM; IC50 (hCYP2C9): > 10 µM
3 | 3.1 µM | 12.2 µM | 14.6 µM | 48.1 µM | – | 95.2 µM | 84% | 1.2 min | 1150 µL/min/mg | 92% | 19.6 min | 4.67 µM | CC1(C)CC[N+](C)(CC(=O)OC2CCCCCCCCCCC2)CC1.[I-] [MC-270019, 1-(2-(Cyclododecyloxy)-2-oxoethyl)-1,4,4-trimethylpiperidin-1-ium iodide] | 5.2 µM | 6.9 µM | 23.1 µM | 10.9 µM | 24.6 µM | 40.4 µM | 89.1 µM | 1.3 µM | IC50 (hCYP2D6): 9.93 µM; IC50 (hCYP2C9): > 10 µM
4 | – | – | – | – | – | – | – | – | – | – | – | – | CNC(=O)c1ccc(N2C(=S)N(c3ccc(C#N)c(C(F)(F)F)c3)C(=O)C2(C)C)cc1F [Enzalutamide] | – | – | – | – | – | – | – | – | effect on PSA expression (PSA expression): negligible inhibitory effect
5 | 15.2 µM | 84.2 µM | 36.8 µM | 310 µM | only weak inhibitory effects | 191 µM | 101% | 1.6 min | 850 µL/min/mg | 100% | > 240 min | 1.93 µM | C[N+]1(CC(=O)NC2CCCCCCCCCCC2)CCCCC1.[I-] [FC-7220, 1-[(Cyclododecylcarbamoyl)methyl]-1-methylpiperidin-1-ium iodide] | 29.4 µM | 9.6 µM | 83.7 µM | 10.0 µM | 37.2 µM | 82.7 µM | 296.1 µM | 5.1 µM | IC50 (hCYP2D6): 2.37 µM; IC50 (hCYP2C9): > 10 µM; PARP-1 inhibitory activity in cell free system (PARP-1): reduced anti-PARP-1 activity
6 | – | – | – | – | – | – | – | – | – | – | – | – | CCN(CC)CCOC(=O)c1ccc(N)cc1 [procaine, reference compound] | – | – | – | – | – | – | – | – | stable in PBS (Mouse plasma stability; PBS pH 7.4, 1 μM, 60 min, 37°C, typical value): 100%; degraded in plasma (Mouse plasma stability; mouse plasma, 1 μM, 60 min, 37°C, typical value): > 95%
7 | 20.4 µM | 4450 µM | 9.3 µM | 384 µM | only weak inhibitory effects | – | – | – | – | – | – | – | O=C(c1cc(Cc2n[nH]c(=O)c3ccccc23)ccc1F)N1CCN(C(=O)C2CC2)CC1 [Olaparib, reference compound] | 163 µM | 0.9 µM | 39 µM | 1.2 µM | 7.4 µM | 22.0 µM | 125.8 µM | 0.7 µM | ED20 [8]: 7.3 µM; ED50 [8]: 61.9 µM; ED70 [8]: 228.7 µM; ED90 [8]: 1835 µM; effect on AR transcriptional activity [9]: negligible inhibitory effect; effect on PSA expression (PSA expression): negligible inhibitory effect
8 | – | – | – | – | only weak inhibitory effects | – | – | – | – | – | – | – | Cl.O=C(CN1CCCCC1)OC1CCCCCCCCCCC1 [FC-7218, Cyclododecyl 2-(piperidin-1-yl)acetate hydrochloride] | – | – | – | – | – | – | – | – | effect on viability [1]: no significant effect; effect on viability [2]: no significant effect; effect on viability [3]: no significant effect; effect on the PARP1 enzymatic activity in PC cells [10]: insignificant effect
9 | 11.2 µM | 52.1 µM | 60.6 µM | 3270 µM | – | 110 µM | 88% | 1.3 min | 1070 µL/min/mg | 85% | 118 min | 3.92 µM | C[N+]1(CC(=O)OC2CCCCCCCCCCC2)CCSCC1.[I-] [MC-270021, 4-(2-(Cyclododecyloxy)-2-oxoethyl)-4-methylthiomorpholin-4-ium iodide] | 20.3 µM | 4.9 µM | 282 µM | – | – | – | – | 4.2 µM | IC50 (hCYP2D6): 9.25 µM; IC50 (hCYP2C9): > 10 µM
10 | 55.6 µM | 768 µM | 70.5 µM | 1630 µM | only weak inhibitory effects | – | – | – | – | – | – | – | C[C@]1(c2nc3c(C(N)=O)cccc3[nH]2)CCCN1 [Veliparib, reference compound] | 153 µM | 9.7 µM | 237 µM | 6.7 µM | 36.7 µM | 104.0 µM | 547.2 µM | 10.6 µM | –
11 | 3 µM | 19.4 µM | 22.4 µM | 85 µM | – | 125 µM | 98% | 1.9 min | 721 µL/min/mg | 92% | 57.2 min | 2.98 µM | C[N+]1(CC(=O)OC2CCCCCCCCCCC2)CCCC1.[I-] [MC-270016, 1-(2-(Cyclododecyloxy)-2-oxoethyl)-1-methylpyrrolidin-1-ium iodide] | 6.1 µM | 9.6 µM | 37.4 µM | 13.3 µM | 38.6 µM | 73.9 µM | 208.1 µM | 0.9 µM | IC50 (hCYP2D6): 8.54 µM; IC50 (hCYP2C9): > 10 µM
12 | – | – | – | – | – | – | – | – | – | – | – | – | O=C(CN1CCC1)OC1CCCCCCCCCCC1 [MC-270008, Cyclododecyl 2-(azetidin-1-yl)acetate] | – | – | – | – | – | – | – | – | PARP-1 inhibitory activity in cell free system (PARP-1): diminished capacity to inhibit PARP-1; effect on the PARP1 enzymatic activity in PC cells [10]: insignificant effect
13 | – | – | – | – | only weak inhibitory effects | – | – | – | – | – | – | – | Cl.O=C(CN1CCCCC1)NC1CCCCCCCCCCC1 [FC-7219, N-cyclododecyl-2-(piperidin-1-yl)acetamide hydrochloride] | – | – | – | – | – | – | – | – | effect on viability [1]: no significant effect; effect on viability [2]: no significant effect; effect on viability [3]: no significant effect; effect on the PARP1 enzymatic activity in PC cells [10]: insignificant effect
